Data taken from the M2OR odorant receptor database.
Numbering of substitutions follows the chain as printed.

Columns and labels:
Conditions in all cases: stereoisomer not certain
O52E8 = system: O52E8
How it was run: (§1)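 Each entry records the cell line, G-protein, co-transfected protein and tags used. Methods varied with the source, often transient luciferase assays in mammalian cell lines. A receptor–molecule pair is called responsive (active) if the original authors judged its signal statistically different from baseline and non-responsive (inactive) otherwise.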

O52H1 = system: T1, O52H1
T1 sequence (whole entry): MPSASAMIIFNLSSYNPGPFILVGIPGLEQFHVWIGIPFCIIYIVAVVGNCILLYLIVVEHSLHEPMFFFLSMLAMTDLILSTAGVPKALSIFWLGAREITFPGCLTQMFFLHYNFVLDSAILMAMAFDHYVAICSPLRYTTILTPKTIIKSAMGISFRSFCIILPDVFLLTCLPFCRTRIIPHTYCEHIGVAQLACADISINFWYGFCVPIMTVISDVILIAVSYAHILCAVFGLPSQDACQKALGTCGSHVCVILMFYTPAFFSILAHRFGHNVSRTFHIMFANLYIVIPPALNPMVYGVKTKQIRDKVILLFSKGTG
How it was run: as §1

O52A1 = system: T2, O52A1
T2 sequence (whole entry): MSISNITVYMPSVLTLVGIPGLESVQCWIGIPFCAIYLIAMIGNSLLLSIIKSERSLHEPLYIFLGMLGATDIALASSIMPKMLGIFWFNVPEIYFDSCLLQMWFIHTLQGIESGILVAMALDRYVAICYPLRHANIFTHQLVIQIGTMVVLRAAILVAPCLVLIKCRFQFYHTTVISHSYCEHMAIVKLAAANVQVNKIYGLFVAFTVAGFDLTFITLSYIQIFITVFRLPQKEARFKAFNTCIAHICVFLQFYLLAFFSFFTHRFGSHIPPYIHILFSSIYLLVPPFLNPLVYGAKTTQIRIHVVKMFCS
How it was run: as §1

O52B6 V288I = system: T3, O52B6 V288I
T3 sequence (whole entry): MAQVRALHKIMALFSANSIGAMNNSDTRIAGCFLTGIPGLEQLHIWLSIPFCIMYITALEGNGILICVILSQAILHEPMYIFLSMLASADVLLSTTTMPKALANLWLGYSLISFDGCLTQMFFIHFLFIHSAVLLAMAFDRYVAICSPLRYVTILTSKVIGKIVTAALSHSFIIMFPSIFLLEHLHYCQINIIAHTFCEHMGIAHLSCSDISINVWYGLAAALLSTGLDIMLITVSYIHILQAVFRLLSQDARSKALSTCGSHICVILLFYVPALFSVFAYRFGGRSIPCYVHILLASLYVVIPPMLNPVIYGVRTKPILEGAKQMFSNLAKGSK
How it was run: as §1

O52E2 R264C = system: O52E2 R264C
Chain of O52E2 R264C (as listed by the source, stated change not applied): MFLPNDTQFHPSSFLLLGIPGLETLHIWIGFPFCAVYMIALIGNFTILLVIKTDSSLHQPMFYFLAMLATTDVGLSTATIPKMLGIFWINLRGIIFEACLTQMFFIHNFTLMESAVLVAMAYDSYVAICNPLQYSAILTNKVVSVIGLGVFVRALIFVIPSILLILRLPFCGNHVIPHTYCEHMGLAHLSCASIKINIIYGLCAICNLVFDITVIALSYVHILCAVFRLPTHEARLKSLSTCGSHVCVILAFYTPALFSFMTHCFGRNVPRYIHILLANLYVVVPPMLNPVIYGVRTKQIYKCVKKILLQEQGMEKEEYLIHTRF
How it was run: as §1

O52E4 = system: O52E4
Chain of O52E4 (as listed by the source): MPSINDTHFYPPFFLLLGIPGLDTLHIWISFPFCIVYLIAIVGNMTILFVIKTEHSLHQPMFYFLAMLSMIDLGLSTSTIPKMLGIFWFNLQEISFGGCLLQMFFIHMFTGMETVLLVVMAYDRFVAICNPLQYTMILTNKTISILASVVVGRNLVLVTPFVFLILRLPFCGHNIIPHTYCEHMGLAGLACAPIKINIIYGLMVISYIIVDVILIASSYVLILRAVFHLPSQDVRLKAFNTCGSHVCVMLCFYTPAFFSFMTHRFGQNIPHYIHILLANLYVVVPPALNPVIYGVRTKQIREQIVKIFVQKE
How it was run: as §1

O52E5 = system: O52E5
Chain of O52E5 (as listed by the source): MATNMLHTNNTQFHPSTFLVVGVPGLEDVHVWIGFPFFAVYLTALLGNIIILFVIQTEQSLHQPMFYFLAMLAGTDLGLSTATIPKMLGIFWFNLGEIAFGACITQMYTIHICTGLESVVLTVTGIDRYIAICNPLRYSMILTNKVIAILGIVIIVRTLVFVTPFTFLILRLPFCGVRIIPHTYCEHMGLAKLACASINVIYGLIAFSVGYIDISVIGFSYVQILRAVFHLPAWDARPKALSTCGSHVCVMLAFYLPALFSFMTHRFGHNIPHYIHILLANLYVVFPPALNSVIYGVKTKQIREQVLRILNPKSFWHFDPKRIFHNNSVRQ
How it was run: as §1

O52H1 A89T H130R C242R = system: T4, O52H1 A89T H130R C242R
T4 sequence (whole entry): T1 sequence (whole entry) with A89T, H130R, C242R
How it was run: as §1

O52H1 H130R C242R = system: T5, O52H1 H130R C242R
T5 sequence (whole entry): T1 sequence (whole entry) with H130R, C242R
How it was run: as §1

O52I2 I74L = system: T6, O52I2 I74L
T6 sequence (whole entry): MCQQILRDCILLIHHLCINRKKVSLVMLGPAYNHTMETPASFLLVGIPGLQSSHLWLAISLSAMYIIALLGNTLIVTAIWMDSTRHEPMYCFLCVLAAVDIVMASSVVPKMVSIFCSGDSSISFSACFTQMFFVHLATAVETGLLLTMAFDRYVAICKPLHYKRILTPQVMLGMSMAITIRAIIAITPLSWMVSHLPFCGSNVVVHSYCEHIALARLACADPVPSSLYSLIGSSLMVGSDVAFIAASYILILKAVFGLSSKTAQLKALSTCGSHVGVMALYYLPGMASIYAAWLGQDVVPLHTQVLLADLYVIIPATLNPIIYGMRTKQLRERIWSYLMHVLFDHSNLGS
How it was run: as §1

Measured: odorant receptor agonist call

Chain of O52E8 (as listed by the source): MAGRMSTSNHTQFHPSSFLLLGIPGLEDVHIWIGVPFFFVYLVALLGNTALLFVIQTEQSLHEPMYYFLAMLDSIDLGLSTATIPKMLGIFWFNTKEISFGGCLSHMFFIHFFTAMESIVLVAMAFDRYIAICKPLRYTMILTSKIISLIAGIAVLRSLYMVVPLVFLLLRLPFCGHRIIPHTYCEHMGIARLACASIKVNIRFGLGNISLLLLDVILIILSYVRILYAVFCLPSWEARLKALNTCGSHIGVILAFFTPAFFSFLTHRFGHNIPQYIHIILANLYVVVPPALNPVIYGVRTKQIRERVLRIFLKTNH

CCC(S)C(C)CO (stereo not given)
inactive: O52E8 | O52H1

CCCCCC(=O)C(C)C(C)=O (stereo not given)
inactive: O52E8 | O52H1

CCC1OC(C)=C(O)C1=O (stereo not given)
inactive: all assays above

CCCC(S)CCOC(C)=O (stereo not given)
inactive: all assays above

CC1=NC(C)C(C)S1 (stereo not given)
inactive: all assays above

CCCCCC1CCCC(=O)O1 (stereo not given)
inactive: O52E8 | O52H1

CC1=C(O)C(=O)C(C)O1 (stereo not given)
inactive: all assays above

CCCCCC(S)C(C)CO (stereo not given)
inactive: O52E8 | O52H1

CCCCCCC=CCCC=O
not listed: O52E5
inactive: all other assays above

CC1CCCCCCCCCCCCC(=O)C1 (stereo not given)
inactive: O52E8 | O52H1

Cc1cnc(C)c(C)n1
inactive: all assays above

CCC1OC(=O)C(O)=C1C (stereo not given)
inactive: all assays above

CC1=C(O)C(=O)OC1C (stereo not given)
inactive: all assays above

CC(=O)c1c(C)c([N+](=O)[O-])c(C(C)(C)C)c([N+](=O)[O-])c1C
inactive: O52E8 | O52H1

CCCCC(S)C(C)CO (stereo not given)
inactive: O52E8 | O52H1

CC(CO)CS (stereo not given)
inactive: O52E8 | O52H1
